In paper PMC4425413 (The Biochemical journal, 2015):

Key:
HeLa cells = assay: STS-induced apoptosis; assay type: cell-based; conditions: 100 nM STS 20 h without the peptides
Method in brief: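 HeLa cells in DMEM + 10% FBS, grown to 70%–80% confluence. Apoptosis induced with 100 nM staurosporine for 20 h; untreated cells as control. Early apoptosis scored by Annexin V–FITC staining, late apoptosis by TUNEL, as percentage of cells. Means + S.D. from three independent experiments.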

[1] = tested on: selenite-induced cataracts in rats; assay: Selenite cataract in rat pups; assay type: in vivo, Sprague–Dawley rat; conditions: selenite alone compared with untreated controls

SMILES	early-stage apoptosis (% of the cells), inducer alone (HeLa cells; Annexin V–FITC) [%]	late stage apoptosis (% of the cells), inducer alone (HeLa cells; TUNEL) [%]	total soluble lens proteins, selenite alone ([1]; Fig 9B)	lens GSH content, selenite alone ([1]; Fig 9C)
CN[C@@H]1C[C@H]2O[C@@](C)([C@@H]1OC)n1c3ccccc3c3c4c(c5c6ccccc6n2c5c31)C(=O)NC4 [STS, staurosporine]	14	5	–	–
O=[Se]([O-])[O-].[Na+].[Na+] [sodium selenite]	–	–	reduction	reduction
